Common to all, as to assay type: functional, cell-based
One test has as its system MDA-MB-231. Kind of test: Cytotoxicity against human MDA-MB-231 cells after 72 hrs by MTT assay. The conditions noted are these: MDA-MB-231, 72 h. In outline: (§1)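 Cells suspended in MEM medium, plated and incubated 24 h at 37 °C in 5% CO₂, then exposed to compounds at indicated final concentrations for 72 h. IC₅₀ from averages of three determinations, relative to DMSO vehicle control.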
(Formazan colour is commonly taken as a measure of viable cells.)

A further test relates to HT-29. The test is described as follows: Cytotoxicity against human HT-29 cells after 72 hrs by MTT assay. The conditions noted are these: HT-29, 72 h. In outline: as §1
Test [1] can be described thus: Cytotoxicity against human H460 cells after 72 hrs by MTT assay. The conditions noted are these: NCI-H460, 72 h. In outline: as §1
Test [2] in a line: Cytotoxicity against human MKN45 cells after 72 hrs by MTT assay. The conditions noted are these: MKN-45, 72 h. In outline: as §1

Here are results for 17 compounds from ChEMBL document CHEMBL3352345, “Design, synthesis and biological evaluation of novel thieno[3,2-d]pyrimidine derivatives containing diaryl urea moiety as potent antitumor agents” (Eur J Med Chem, 2014).

What is called IC50 is the concentration that gives 50% inhibition. Take `CCN(CC)CCCNc1nc(-c2ccc(NC(=O)Nc3ccccc3Cl)cc2)nc2c(Cl)c(Cl)sc12`: the IC50 came out at 0.97 µM in the test on MDA-MB-231, 0.41 µM in the test with HT-29, 0.33 µM in test [1] and 1.45 µM in test [2].

In the case of `CN(C)CCNc1nc(-c2ccc(NC(=O)Nc3ccccc3Cl)cc2)nc2ccsc12`, the IC50 is 0.55 µM in the test on MDA-MB-231, 0.31 µM in the test with HT-29, 0.23 µM in test [1] and 0.85 µM in test [2].

As to `CCN(CC)CCNc1nc(-c2ccc(NC(=O)Nc3ccc(Cl)cc3)cc2)nc2c(Cl)c(Cl)sc12`, the IC50 with MDA-MB-231 worked out at 0.75 µM; in the test on HT-29 it was 0.43 µM; in test [1] it was 0.32 µM; in test [2] it was 0.89 µM.

In the case of `CCN(CC)CCNc1nc(-c2ccc(NC(=O)Nc3ccccc3Cl)cc2)nc2c(Cl)c(Cl)sc12`, the IC50 is 1.41 µM in the test on MDA-MB-231, 0.55 µM in the test on HT-29, 0.46 µM in test [1] and 1.13 µM in test [2].

As to `CCN(CC)CCCNc1nc(-c2ccc(NC(=O)Nc3ccc(Cl)cc3Cl)cc2)nc2c(Cl)c(Cl)sc12`, the IC50 with MDA-MB-231 stood at 3.94 µM; in the test with HT-29, 1.23 µM; in test [1] it was 1.17 µM; in test [2] it was 5.72 µM.

In the case of `CN(C)CCNc1nc(-c2ccc(NC(=O)Nc3ccc(Cl)cc3)cc2)nc2ccsc12`, the IC50 was 0.31 µM in the test on MDA-MB-231, 0.095 µM in the test with HT-29, 0.13 µM in test [1] and 0.25 µM in test [2].

For the compound `CN(C)CCCNc1nc(-c2ccc(NC(=O)Nc3ccc(F)cc3)cc2)nc2c(Cl)c(Cl)sc12`, the IC50 with MDA-MB-231 turned out to be 0.98 µM; in the test with HT-29 it was 0.43 µM; in test [1], 0.65 µM; in test [2], 1.12 µM.

`CN(C)CCNc1nc(-c2ccc(NC(=O)Nc3ccccc3Cl)cc2)nc2c(Cl)c(Cl)sc12`: the IC50 with MDA-MB-231 amounted to 1.35 µM; with HT-29, 0.57 µM; in test [1], 0.44 µM; in test [2] it was 1.17 µM.

As to `CCN(CC)CCCNc1nc(-c2ccc(NC(=O)Nc3ccccc3F)cc2)nc2ccsc12`, the half-inhibitory concentration (IC50) in the test on MDA-MB-231 was 0.86 µM; with HT-29, 0.55 µM; in test [1], 0.37 µM; in test [2], 0.58 µM.

With `Cc1ccc(NC(=O)Nc2ccc(-c3nc(NCCN(C)C)c4sccc4n3)cc2)cc1`, the IC50 was determined as 2.18 µM in the test on MDA-MB-231, 2.15 µM in the test on HT-29, 1.88 µM in test [1] and 2.38 µM in test [2].

Take `Cc1ccc(NC(=O)Nc2ccc(-c3nc(NCCCN(C)C)c4sc(Cl)c(Cl)c4n3)cc2)cc1`: the IC50 with MDA-MB-231 is 4.98 µM; in the test on HT-29, 1.32 µM; in test [1] it was 1.11 µM; in test [2] it was 3.7 µM.

For the compound `CCN(CC)CCNc1nc(-c2ccc(NC(=O)Nc3ccc(F)cc3)cc2)nc2c(Cl)c(Cl)sc12`, the IC50 in the test on MDA-MB-231 is 1.13 µM; in the test with HT-29, 0.65 µM; in test [1], 0.5 µM; in test [2] it was 1.37 µM.

In the case of `CN(C)CCCNc1nc(-c2ccc(NC(=O)Nc3ccc(Cl)cc3Cl)cc2)nc2ccsc12`, the IC50 in the test on MDA-MB-231 turned out to be 1.86 µM; in the test with HT-29 it was 1.86 µM; in test [1], 1.02 µM; in test [2], 2.27 µM.

For the compound `CCN(CC)CCCNc1nc(-c2ccc(NC(=O)Nc3ccc(C)cc3)cc2)nc2c(Cl)c(Cl)sc12`, the IC50 in the test with MDA-MB-231 was found to be 3.04 µM; with HT-29, 0.89 µM; in test [1], 1.24 µM; in test [2] it was 3.32 µM.

In the case of `CCN(CC)CCNc1nc(-c2ccc(NC(=O)Nc3ccc(C)cc3)cc2)nc2c(Cl)c(Cl)sc12`, the IC50 was 2.01 µM with MDA-MB-231, 0.95 µM with HT-29, 0.84 µM in test [1] and 1.45 µM in test [2].

With `CCN(CC)CCNc1nc(-c2ccc(NC(=O)Nc3ccc(Cl)cc3)cc2)nc2ccsc12`, the IC50 in the test with MDA-MB-231 was 0.55 µM; with HT-29 it was 0.15 µM; in test [1], 0.19 µM; in test [2], 0.37 µM.

As to `CS(=O)(=O)N1CCN(Cc2cc3nc(-c4cccc5[nH]ncc45)nc(N4CCOCC4)c3s2)CC1` [PICTILISIB], in test [2], half-maximal inhibition (IC50) was put at 0.6 µM.
